From ChEMBL document CHEMBL1132711 (J Med Chem, 1999)
pEC50, pIC50, pKi: −log10 of the molar value.

Key:
[1] = biological target: T1, Progesterone receptor (Homo sapiens) (UniProt P06401); assay: (§1) Compound was tested for agonistic activity by cotransfection assay against human Progesterone receptor in CV-1 cells; assay type: functional, cell-based
T1 sequence (whole entry): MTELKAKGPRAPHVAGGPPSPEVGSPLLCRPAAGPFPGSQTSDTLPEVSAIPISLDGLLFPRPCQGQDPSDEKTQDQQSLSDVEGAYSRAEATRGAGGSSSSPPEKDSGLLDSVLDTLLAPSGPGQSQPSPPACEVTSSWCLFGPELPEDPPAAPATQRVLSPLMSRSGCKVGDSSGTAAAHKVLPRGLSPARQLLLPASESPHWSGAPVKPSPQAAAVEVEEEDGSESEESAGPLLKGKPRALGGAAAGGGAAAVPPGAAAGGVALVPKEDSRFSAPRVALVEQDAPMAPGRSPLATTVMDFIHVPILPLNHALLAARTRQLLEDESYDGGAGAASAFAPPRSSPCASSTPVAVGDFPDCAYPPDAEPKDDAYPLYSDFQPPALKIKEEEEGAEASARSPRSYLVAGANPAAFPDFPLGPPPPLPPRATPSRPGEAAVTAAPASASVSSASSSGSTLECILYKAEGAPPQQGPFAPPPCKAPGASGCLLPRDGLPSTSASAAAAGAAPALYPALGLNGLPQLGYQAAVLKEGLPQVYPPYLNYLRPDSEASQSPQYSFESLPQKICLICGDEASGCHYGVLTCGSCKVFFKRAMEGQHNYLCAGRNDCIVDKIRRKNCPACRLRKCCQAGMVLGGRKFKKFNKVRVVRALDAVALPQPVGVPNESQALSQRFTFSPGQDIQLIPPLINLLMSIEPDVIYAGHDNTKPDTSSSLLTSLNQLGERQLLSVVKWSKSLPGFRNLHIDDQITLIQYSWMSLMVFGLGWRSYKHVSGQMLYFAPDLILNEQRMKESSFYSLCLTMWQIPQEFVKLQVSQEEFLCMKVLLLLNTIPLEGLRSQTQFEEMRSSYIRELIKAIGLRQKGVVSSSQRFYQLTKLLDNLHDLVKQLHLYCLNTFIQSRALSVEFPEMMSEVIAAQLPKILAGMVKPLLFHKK

[2] = biological target: T1, Progesterone receptor (Homo sapiens); assay: (§2) Agonistic activity by cotransfection assay against human Progesterone receptor in T47D cells; assay type: functional, cell-based
Summary of the method: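 T47D human breast cancer cells (high endogenous hPR) incubated with test compound in 96-well format; alkaline phosphatase expression measured by absorbance. […] EC50 from full dose–response curves; mean of at least three separate experiments in triplicate, or single experiment where no error given.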

Androgen receptor = biological target: T2, Androgen receptor (Homo sapiens, UniProt P10275)
T2 sequence (P10275 whole entry): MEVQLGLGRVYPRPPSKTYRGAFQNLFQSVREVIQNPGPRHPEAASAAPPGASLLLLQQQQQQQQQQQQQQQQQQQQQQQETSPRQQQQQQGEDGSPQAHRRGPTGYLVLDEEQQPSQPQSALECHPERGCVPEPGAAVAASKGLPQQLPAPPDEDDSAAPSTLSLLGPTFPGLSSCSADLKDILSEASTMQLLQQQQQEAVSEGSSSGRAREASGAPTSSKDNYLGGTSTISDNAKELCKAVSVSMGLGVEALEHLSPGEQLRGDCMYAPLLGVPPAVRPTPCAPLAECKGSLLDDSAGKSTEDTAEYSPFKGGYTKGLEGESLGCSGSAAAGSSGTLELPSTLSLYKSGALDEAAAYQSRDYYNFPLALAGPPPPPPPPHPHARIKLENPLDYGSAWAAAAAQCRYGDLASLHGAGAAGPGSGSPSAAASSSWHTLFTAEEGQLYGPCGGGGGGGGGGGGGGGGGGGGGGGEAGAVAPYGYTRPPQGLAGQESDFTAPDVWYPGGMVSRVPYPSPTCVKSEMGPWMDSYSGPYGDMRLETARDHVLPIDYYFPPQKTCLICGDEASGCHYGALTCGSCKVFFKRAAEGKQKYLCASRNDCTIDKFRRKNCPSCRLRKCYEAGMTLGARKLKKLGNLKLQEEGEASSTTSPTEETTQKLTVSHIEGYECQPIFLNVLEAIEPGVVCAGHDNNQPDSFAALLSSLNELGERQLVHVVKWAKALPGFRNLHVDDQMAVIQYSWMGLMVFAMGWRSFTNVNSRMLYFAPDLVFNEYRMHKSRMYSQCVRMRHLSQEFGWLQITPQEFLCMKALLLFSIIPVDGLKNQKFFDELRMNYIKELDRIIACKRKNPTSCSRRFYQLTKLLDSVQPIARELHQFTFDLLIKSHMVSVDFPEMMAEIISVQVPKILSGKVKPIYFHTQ

Glucocorticoid receptor = biological target: T3, Glucocorticoid receptor (Homo sapiens, UniProt P04150)
T3 sequence (P04150 whole entry): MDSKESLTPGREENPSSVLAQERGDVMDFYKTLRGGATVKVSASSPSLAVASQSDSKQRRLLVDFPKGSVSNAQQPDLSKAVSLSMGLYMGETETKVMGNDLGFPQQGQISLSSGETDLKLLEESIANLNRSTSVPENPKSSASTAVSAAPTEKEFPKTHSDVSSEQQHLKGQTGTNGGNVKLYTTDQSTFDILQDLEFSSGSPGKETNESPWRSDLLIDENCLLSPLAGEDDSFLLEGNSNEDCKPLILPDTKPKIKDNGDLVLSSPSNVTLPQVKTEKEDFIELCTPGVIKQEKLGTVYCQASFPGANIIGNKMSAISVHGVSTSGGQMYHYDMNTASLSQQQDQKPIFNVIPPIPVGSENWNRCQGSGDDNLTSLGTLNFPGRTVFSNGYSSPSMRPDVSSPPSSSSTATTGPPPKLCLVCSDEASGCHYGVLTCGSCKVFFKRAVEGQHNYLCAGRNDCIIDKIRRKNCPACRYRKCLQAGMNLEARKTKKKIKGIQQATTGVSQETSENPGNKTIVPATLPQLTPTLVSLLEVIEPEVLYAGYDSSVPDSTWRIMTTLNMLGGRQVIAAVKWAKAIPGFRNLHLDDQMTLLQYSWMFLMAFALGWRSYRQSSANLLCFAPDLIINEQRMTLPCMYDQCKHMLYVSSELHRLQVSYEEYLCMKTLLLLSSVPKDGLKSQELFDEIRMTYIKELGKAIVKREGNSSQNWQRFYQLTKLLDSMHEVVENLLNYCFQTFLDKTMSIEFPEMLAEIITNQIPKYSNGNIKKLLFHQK

Progesterone receptor [3] = biological target: T4, Progesterone receptor (Homo sapiens, UniProt P06401); assay: as §1; assay type: functional, cell-based
T4 sequence (P06401 whole entry): T1 sequence (whole entry)

Progesterone receptor [4] = biological target: T4, Progesterone receptor; assay: as §2; assay type: functional, cell-based
Progesterone receptor [5] = biological target: T4, Progesterone receptor; assay: Compound was evaluated for its binding affinity against baculovirus expressed Progesterone receptor
[6] = biological target: T1, Progesterone receptor (Homo sapiens); assay: (§3) Antagonistic activity by cotransfection assay against human Progesterone receptor in CV-1 cells; assay type: functional, cell-based
Progesterone receptor [7] = biological target: T4, Progesterone receptor; assay: as §3; assay type: functional, cell-based
Progesterone receptor [8] = biological target: T4, Progesterone receptor; assay: Agonistic effect on transcriptional activity in T47D cells expressing human Progesterone receptor; assay type: functional, cell-based
Summary of the method: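 T47D human breast cancer cells, which express high levels of hPR, incubated with test compound. Readout is absorbance from induced alkaline phosphatase expression. […] Values are the mean of at least three separate experiments in triplicate; values without SEM are from a single experiment.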

Efficacy [1]	Efficacy [2]	pKi (Androgen receptor)	pKi (Glucocorticoid receptor)	pEC50 (Progesterone receptor [3])	pEC50 (Progesterone receptor [4])	pKi (Progesterone receptor [5])	Efficacy [6]	pIC50 (Progesterone receptor [7])	pEC50 (Progesterone receptor [8])	SMILES
102%	107%	6.16	6.04	–	–	–	–	–	–	C[C@H]1C(=O)C(C)(C)Nc2ccc3c(c21)[C@H](c1ccc(Cl)cc1)Oc1ccccc1-3
122%	97%	5.93	6.48	–	–	–	–	–	–	C[C@@H]1C(=O)C(C)(C)Nc2ccc3c(c21)[C@H](c1ccc(Cl)cc1)Oc1ccccc1-3
93%	85%	5.96	6.59	7.85	7.43	7.78	–	–	–	C[C@@H]1C(=O)C(C)(C)Nc2ccc3c(c21)[C@H](c1cccc(C(F)(F)F)c1)Oc1ccccc1-3
–	47%	–	–	–	7.57	–	–	–	–	CC1=CC(C)(C)Nc2ccc3c(c21)C(c1cccc(Cl)c1)Oc1ccc(F)cc1-3 (centres undefined)
66%	103%	6.09	6.60	7.80	7.20	6.91	–	–	–	C[C@H]1C(=O)C(C)(C)Nc2ccc3c(c21)[C@H](c1cccc(C(F)(F)F)c1)Oc1ccccc1-3
30%	–	–	–	6.91	–	–	81%	5.76	–	C=C1CC(C)(C)Nc2ccc3c(c21)C(c1ccc(Cl)cc1)Oc1ccccc1-3 (centres undefined)
–	–	–	–	–	–	< 6.30	91%	6.34	–	C[C@H]1c2c(ccc3c2[C@H](c2ccc(Cl)cc2)Oc2ccccc2-3)NC(C)(C)[C@@H]1O
–	55%	–	–	–	7.29	–	–	–	–	CC1=CC(C)(C)Nc2ccc3c(c21)/C(=C/c1cccc(F)c1)Oc1ccccc1-3
39%	–	–	–	7.41	–	8.00	–	–	–	C[C@H]1CC(C)(C)Nc2ccc3c(c21)[C@H](c1ccc(Cl)cc1)Oc1ccccc1-3
28%	–	–	–	5.89	–	7.98	50%	6.85	–	CC1(C)C=Cc2c(ccc3c2C(c2ccc(Cl)cc2)Oc2ccccc2-3)N1 (centres undefined)
92%	92%	6.14	6.60	8.00	7.63	8.18	–	–	–	C[C@@H]1C(=O)C(C)(C)Nc2ccc3c(c21)[C@H](c1ccccc1)Oc1ccccc1-3
36%	–	–	–	8.01	–	8.28	–	–	–	CC1(C)Nc2ccc3c(c2C(C)(C)C1=O)C(c1ccc(Cl)cc1)Oc1ccccc1-3 (centres undefined)
–	48%	–	–	–	–	–	–	–	7.49	CC1=CC(C)(C)Nc2ccc3c(c21)C(c1ccc(Cl)cc1)Oc1ccccc1-3 (centres undefined)
–	–	–	–	–	–	< 6.30	69%	5.49	–	C[C@@H]1c2c(ccc3c2[C@H](c2ccc(Cl)cc2)Oc2ccccc2-3)NC(C)(C)[C@H]1O
103%	102%	5.97	6.04	8.05	7.46	7.54	–	–	–	C[C@H]1C(=O)C(C)(C)Nc2ccc3c(c21)[C@H](c1ccccc1)Oc1ccccc1-3
–	–	–	–	–	–	7.61	84%	6.42	–	CC1(C)CC(=O)c2c(ccc3c2C(c2ccc(Cl)cc2)Oc2ccccc2-3)N1 (centres undefined)
58%	–	–	–	7.32	–	7.04	56%	5.51	–	C[C@@H]1CC(C)(C)Nc2ccc3c(c21)[C@H](c1ccc(Cl)cc1)Oc1ccccc1-3
114%	–	–	–	7.33	–	8.20	–	–	–	CC1CC(C)(C)Nc2ccc3c(c21)/C(=C/c1cccc(F)c1)Oc1ccccc1-3 (centres undefined)
–	42%	–	–	–	–	–	–	–	–	CC1=CC(C)(C)Nc2ccc3c(c21)C(C)Oc1ccc(Cl)cc1-3 (centres undefined)
–	90%	–	–	–	–	–	–	–	–	CC(=O)O[C@]1(C(C)=O)CC[C@H]2[C@@H]3C[C@H](C)C4=CC(=O)CC[C@]4(C)[C@H]3CC[C@@]21C

SMILES	Efficacy [1]	Efficacy [2]	pKi (Androgen receptor)	pKi (Glucocorticoid receptor)	pEC50 (Progesterone receptor [3])	pEC50 (Progesterone receptor [4])	pKi (Progesterone receptor [5])	Efficacy [6]	pIC50 (Progesterone receptor [7])	pEC50 (Progesterone receptor [8])
CC1C(=O)C(C)(C)Nc2ccc3c(c21)/C(=C/c1cccc(F)c1)Oc1ccccc1-3 (centres undefined)	155%	83%	6.25	5.33	8.06	7.60	8.46	–	–	–
CC1C(=O)C(C)(C)Nc2ccc3c(c21)/C(=C/c1ccccc1)Oc1ccccc1-3 (centres undefined)	133%	93%	5.92	6.17	7.77	7.74	8.31	–	–	–
C[C@@H]1C(=O)C(C)(C)Nc2ccc3c(c21)[C@H](c1cccc(F)c1)Oc1ccccc1-3	106%	96%	6.21	6.71	8.20	7.83	8.59	–	–	–
C[C@H]1C(=O)C(C)(C)Nc2ccc3c(c21)[C@H](c1cccc(F)c1)Oc1ccccc1-3	114%	107%	6.30	6.06	8.06	7.59	7.55	–	–	–
